These results are taken from ChEMBL document CHEMBL1154067, “Antiviral and cytotoxic activities of aminoarylazo compounds and aryltriazene derivatives” (Bioorg Med Chem, 2009).

pEC50: −log10 of the molar value. Calls of active or inactive are those of the source. The rule behind the calls is not given here.

One data set has as its system MT4. Put plainly: Cytotoxicity against human MT4 cells after 96 hrs by MTT assay. The format is cell-based. To be noted: mt4, 96 h. The procedure, abridged:
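Exponentially growing mock-infected MT-4 seeded at 1 × 10^5 cells/mL in RPMI-1640 with 10% FCS, penicillin and streptomycin. Incubated with or without serial compound dilutions at 37 °C, 5% CO2. Viability by MTT after 96 h. CC50 = concentration reducing viability 50%.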
A general note: Tetrazolium assays rely on reduction of a dye to a coloured formazan, in cell work by metabolically active cells.
With `CN1CCN(/N=N/c2cc(F)ccc2F)CC1`, the half-maximal cytotoxic concentration (CC50) (usually the concentration giving 50% cytotoxicity) was > 100 µM.
With `c1ccc(/N=N/N2CCCC2)cc1`, the CC50 was > 100 µM.
Compound `O=[N+]([O-])c1cccc(/N=N/N2CCCC2)c1` showed a CC50 of 66 µM.
Still for that read-out and setting: in the case of `Clc1cccc(/N=N/N2CCCCC2)c1` it was > 100 µM.
Same read-out and setting: in the case of `Brc1ccc(/N=N/N2CCCCC2)cc1` it was > 100 µM; in that of `O=[N+]([O-])c1cccc(/N=N/N2CCCCC2)c1`, > 100 µM; in that of `Clc1ccc(/N=N/N2CCCC2)cc1Cl`, 75 µM.
Same read-out and setting: for `c1ccc(N=NNc2ccccc2)cc1` the value was 47 µM.

System in another data set: not listed separately
In words: Cytotoxicity against MDBK cells after 48 to 96 hrs by MTT assay. The class given is cell-based, Bos taurus. To be noted: cattle, mdbk. The procedure, abridged:
(§1)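 Mock-infected cells in maintenance medium, MDBK at 6 × 10^5 and BHK at 1 × 10^6 cells/mL initial density, with or without serial compound dilutions. Run in parallel with antiviral assays. Viability by MTT after 48–96 h at 37 °C, 5% CO2. CC50 = concentration reducing viability 50%.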
Take `CN1CCN(/N=N/c2cc(F)ccc2F)CC1`: the CC50 was > 100 µM.
The same measure, in the same setting: for `c1ccc(/N=N/N2CCCC2)cc1` the value was > 100 µM.
On to `O=[N+]([O-])c1cccc(/N=N/N2CCCC2)c1`, for which the CC50 was > 100 µM.
On the same count and under the same terms, in the case of `Clc1cccc(/N=N/N2CCCCC2)c1` it was > 100 µM; in that of `Brc1ccc(/N=N/N2CCCCC2)cc1`, > 100 µM; in that of `O=[N+]([O-])c1cccc(/N=N/N2CCCCC2)c1`, > 100 µM.
For `Clc1ccc(/N=N/N2CCCC2)cc1Cl`, the CC50 was found to be 70 µM.
Still for that read-out and setting: for `c1ccc(N=NNc2ccccc2)cc1` the value was > 100 µM.

The subject of the next data set is Yellow fever virus. In words: Antiviral activity against Yellow fever virus infected in BHK-21 cells assessed as inhibition of virus-induced cytopathicity after 3 to 4 days by MTT assay.
Details: not given
The format is functional, organism-based. (In general: Damage to the host cells serves as the signal in cytopathic effect assays.)
Turning to `CN1CCN(/N=N/c2cc(F)ccc2F)CC1`, the negative logarithm of the EC50 (pEC50) (as a rule, the negative decadic logarithm of the EC50, by convention in mol/L) was 4.30.
In the case of `c1ccc(/N=N/N2CCCC2)cc1`, the pEC50 is < 4.00.
On the same count and under the same terms, in the case of `O=[N+]([O-])c1cccc(/N=N/N2CCCC2)c1` it was < 4.38.
Same read-out and setting: in the case of `Clc1cccc(/N=N/N2CCCCC2)c1` it was < 4.00; in that of `Brc1ccc(/N=N/N2CCCCC2)cc1`, < 4.00; in that of `O=[N+]([O-])c1cccc(/N=N/N2CCCCC2)c1`, < 4.00.
On the same count and under the same terms, in the case of `Clc1ccc(/N=N/N2CCCC2)cc1Cl` it was < 4.30.

Another data set relates to Mammalian orthoreovirus 1. Put plainly: Antiviral activity against Reovirus-1 infected in BHK-21 cells assessed as inhibition of virus-induced cytopathicity after 3 to 4 days by MTT assay. The following applies: Mammalian orthoreovirus 1, BHK-21. The format is functional, organism-based. The procedure, abridged: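 BHK-21 cells seeded at 5 × 10^4 cells/well, grown overnight to confluent monolayers at 37 °C in 5% CO2, then infected at m.o.i. 0.01 in serum-free medium. One hour later, MEM Earle's with 1% final inactivated FCS added, with or without serial compound dilutions. Viability read by MTT after 3–4 days at 37 °C. EC50 is the concentration giving 50% protection from cytopathogenicity.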
Regarding `CN1CCN(/N=N/c2cc(F)ccc2F)CC1`, the pEC50 is 4.52.
Still for that read-out and setting: for `c1ccc(/N=N/N2CCCC2)cc1` the value was < 4.00; for `O=[N+]([O-])c1cccc(/N=N/N2CCCC2)c1`, < 4.38; for `Clc1cccc(/N=N/N2CCCCC2)c1`, < 4.00.
`Brc1ccc(/N=N/N2CCCCC2)cc1`: the negative logarithm of the EC50 (pEC50) was < 4.00.
Still for that read-out and setting: for `O=[N+]([O-])c1cccc(/N=N/N2CCCCC2)c1` the value was < 4.00; for `Clc1ccc(/N=N/N2CCCC2)cc1Cl`, < 4.30.

A further data set concerns Vero. In words: Cytotoxicity against african green monkey Vero 76 cells by crystal violet staining. The format is cell-based. The following applies: chlorocebus sabaeus, vero. An outline of the steps:
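Mock-infected Vero 76 seeded at 4 × 10^5 cells/mL, run in parallel with plaque assays, with or without serial compound dilutions. Cell number of monolayers determined by crystal violet staining. CC50 = concentration reducing viable cell number 50%.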
`CN1CCN(/N=N/c2cc(F)ccc2F)CC1`: the CC50 was ≥ 100 µM.
With `c1ccc(/N=N/N2CCCC2)cc1`, the CC50 was > 100 µM.
Same read-out and setting: for `O=[N+]([O-])c1cccc(/N=N/N2CCCC2)c1` the value was 80 µM; for `Clc1cccc(/N=N/N2CCCCC2)c1`, > 100 µM.
On to `Brc1ccc(/N=N/N2CCCCC2)cc1`, for which the cytotoxic concentration (CC50) was > 100 µM.
On the same count and under the same terms, in the case of `O=[N+]([O-])c1cccc(/N=N/N2CCCCC2)c1` it was 83 µM; in that of `Clc1ccc(/N=N/N2CCCC2)cc1Cl`, 58 µM.
Same read-out and setting: for `c1ccc(N=NNc2ccccc2)cc1` the value was 90 µM.

In another data set the test system is Coxsackievirus B2. In words: Antiviral activity against Coxsackie virus type B2 virus infected in african green monkey Vero-76 cells after 3 days by plaque reduction assay. The class given is functional, organism-based. To be noted: Enterovirus B, Vero 76, 72 h. The procedure, abridged: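 Vero 76 cells seeded at 2 × 10^5 cells/well, grown overnight to confluence at 37 °C in 5% CO2, then infected at 50–100 PFU/well. Unadsorbed virus removed. Overlay of DMEM with 1% inactivated FCS and 0.75% methylcellulose, with or without serial compound dilutions. After 3 days at 37 °C, fixed and stained with crystal violet in PBS/50% ethanol; plaques counted. EC50 is the concentration reducing plaque number by 50%.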
In general terms: Plaque reduction counts the foci of infection that form in a cell layer.
Turning to `CN1CCN(/N=N/c2cc(F)ccc2F)CC1`, the pEC50 was 4.15.
Still for that read-out and setting: for `c1ccc(/N=N/N2CCCC2)cc1` the value was < 4.00; for `O=[N+]([O-])c1cccc(/N=N/N2CCCC2)c1`, < 4.10.
Same read-out and setting: for `Clc1cccc(/N=N/N2CCCCC2)c1` the value was < 4.00.
Still for that read-out and setting: for `Brc1ccc(/N=N/N2CCCCC2)cc1` the value was 4.60; for `O=[N+]([O-])c1cccc(/N=N/N2CCCCC2)c1`, < 4.08.
`Clc1ccc(/N=N/N2CCCC2)cc1Cl`: the pEC50 is < 4.24.

The test system of the next data set is Respiratory syncytial virus. Put plainly: Antiviral activity against Respiratory syncytial virus A2 infected in Vero-76 cells after 5 days by plaque reduction assay. To be noted: human respiratory syncytial virus, A2, Vero 76, 120 h. The format is functional, organism-based.
Regarding `CN1CCN(/N=N/c2cc(F)ccc2F)CC1`, the pEC50 is < 4.00.
Same read-out and setting: for `c1ccc(/N=N/N2CCCC2)cc1` the value was ≤ 4.00.
Still for that read-out and setting: in the case of `O=[N+]([O-])c1cccc(/N=N/N2CCCC2)c1` it was 5.10; in that of `Clc1cccc(/N=N/N2CCCCC2)c1`, < 4.00.
In turn, `Brc1ccc(/N=N/N2CCCCC2)cc1` gave a pEC50 of 4.14.
Same read-out and setting: for `O=[N+]([O-])c1cccc(/N=N/N2CCCCC2)c1` the value was < 4.08; for `Clc1ccc(/N=N/N2CCCC2)cc1Cl`, 4.70.

The subject of a further data set is Human alphaherpesvirus 1. In words: Antiviral activity against HSV1 infected in Vero-76 cells after 3 days by plaque reduction assay. The class given is functional, organism-based. To be noted: Human alphaherpesvirus 1, Vero 76, 72 h.
Compound `CN1CCN(/N=N/c2cc(F)ccc2F)CC1` gave a pEC50 of 4.19.
Same read-out and setting: in the case of `c1ccc(/N=N/N2CCCC2)cc1` it was < 4.00; in that of `O=[N+]([O-])c1cccc(/N=N/N2CCCC2)c1`, < 4.10.
Same read-out and setting: for `Clc1cccc(/N=N/N2CCCCC2)c1` the value was < 4.00.
For `Brc1ccc(/N=N/N2CCCCC2)cc1`, the negative logarithm of the EC50 (pEC50) was < 4.00.
As to `O=[N+]([O-])c1cccc(/N=N/N2CCCCC2)c1`, the pEC50 is < 4.08.
Still for that read-out and setting: in the case of `Clc1ccc(/N=N/N2CCCC2)cc1Cl` it was < 4.24.

System in a further data set: not listed separately
In words: Cytotoxicity against hamster BHK21 cells assessed as reduction in cell viability after 48 to 96 hrs by MTT assay. The format is cell-based, Mesocricetus auratus, BHK-21. The following applies: bhk-21. The procedure, abridged:
as §1
Regarding `CN1CCN(/N=N/c2cc(F)ccc2F)CC1`, the CC50 was > 100 µM.
As to `c1ccc(/N=N/N2CCCC2)cc1`, the CC50 is ≥ 100 µM.
Still for that read-out and setting: in the case of `O=[N+]([O-])c1cccc(/N=N/N2CCCC2)c1` it was 42 µM; in that of `Clc1cccc(/N=N/N2CCCCC2)c1`, > 100 µM; in that of `Brc1ccc(/N=N/N2CCCCC2)cc1`, > 100 µM.
Same read-out and setting: for `O=[N+]([O-])c1cccc(/N=N/N2CCCCC2)c1` the value was > 100 µM.
In the case of `Clc1ccc(/N=N/N2CCCC2)cc1Cl`, the CC50 came to 50 µM.
Still for that read-out and setting: for `c1ccc(N=NNc2ccccc2)cc1` the value was > 100 µM.

The next data set has as its system Poliovirus 1. In words: Antiviral activity against Human poliovirus 1 strain Sabin after 2 days by plaque reduction assay. The class given is functional. To be noted: Enterovirus C, 48 h.
For the compound `CN1CCN(/N=N/c2cc(F)ccc2F)CC1`, the pEC50 was < 4.00.
On the same count and under the same terms, in the case of `c1ccc(/N=N/N2CCCC2)cc1` it was < 4.00; in that of `O=[N+]([O-])c1cccc(/N=N/N2CCCC2)c1`, 4.52; in that of `Clc1cccc(/N=N/N2CCCCC2)c1`, < 4.00.
Still for that read-out and setting: for `Brc1ccc(/N=N/N2CCCCC2)cc1` the value was < 4.00.
On the same count and under the same terms, for `O=[N+]([O-])c1cccc(/N=N/N2CCCCC2)c1` the value was < 4.08; for `Clc1ccc(/N=N/N2CCCC2)cc1Cl`, 4.60.

A further data set has as its system Human immunodeficiency virus 1. Put plainly: Antiviral activity against HIV1 infected in human MT4 cells assessed as inhibition of virus-induced cytopathicity after 4 days by MTT assay. The format is functional, organism-based.
Details: not given
As for `CN1CCN(/N=N/c2cc(F)ccc2F)CC1`, the inhibition result was “inactive”.
The same measure, in the same setting: for `c1ccc(/N=N/N2CCCC2)cc1` the value was “inactive”; for `O=[N+]([O-])c1cccc(/N=N/N2CCCC2)c1`, “inactive”; for `Clc1cccc(/N=N/N2CCCCC2)c1`, “inactive”.
As for `Brc1ccc(/N=N/N2CCCCC2)cc1`, the inhibition result is “inactive”.
On to `O=[N+]([O-])c1cccc(/N=N/N2CCCCC2)c1`, for which the inhibition result was “inactive”.
On to `Clc1ccc(/N=N/N2CCCC2)cc1Cl`, for which the inhibition entry was “inactive”.

The next data set relates to Vesicular stomatitis virus. In words: Antiviral activity against Vesicular stomatitis virus after 2 days by plaque reduction assay. The format is functional, organism-based.
Details: not given
As to `CN1CCN(/N=N/c2cc(F)ccc2F)CC1`, the outcome was inactive.
The same measure, in the same setting: for `c1ccc(/N=N/N2CCCC2)cc1` the value was “inactive”; for `O=[N+]([O-])c1cccc(/N=N/N2CCCC2)c1`, “inactive”; for `Clc1cccc(/N=N/N2CCCCC2)c1`, “inactive”.
Regarding `Brc1ccc(/N=N/N2CCCCC2)cc1`, the outcome was inactive.
Consider `O=[N+]([O-])c1cccc(/N=N/N2CCCCC2)c1`, for which the outcome was inactive.
Turning to `Clc1ccc(/N=N/N2CCCC2)cc1Cl`, the result was inactive.

The next data set concerns Vaccinia virus. In words: Antiviral activity against Vaccinia virus after 3 days by plaque reduction assay. The following applies: Orthopoxvirus vaccinia. The class given is functional, organism-based.
As to `CN1CCN(/N=N/c2cc(F)ccc2F)CC1`, the result was inactive.
`c1ccc(/N=N/N2CCCC2)cc1`: the result was inactive.
As for `O=[N+]([O-])c1cccc(/N=N/N2CCCC2)c1`, the outcome was inactive.
The same measure, in the same setting: in the case of `Clc1cccc(/N=N/N2CCCCC2)c1` it was “inactive”; in that of `Brc1ccc(/N=N/N2CCCCC2)cc1`, “inactive”.
On the same count and under the same terms, in the case of `O=[N+]([O-])c1cccc(/N=N/N2CCCCC2)c1` it was “inactive”; in that of `Clc1ccc(/N=N/N2CCCC2)cc1Cl`, “inactive”.
